In general, EC50 refers to the concentration that produces a half-maximal response. In general, Ki refers to a measure of affinity in units of concentration, obtained from inhibition or displacement.

The results in this text go back to ChEMBL document CHEMBL1154633, “Synthesis and biological evaluation of 2-alkynyl-N6-methyl-5'-N-methylcarboxamidoadenosine derivatives as potent and highly selective agonists for the human adenosine A3 receptor” (J Med Chem, 2009).

The target of assay [1] is T1, Adenosine receptor A3 (Homo sapiens) (UniProt P0DMS8).
T1 sequence (whole entry): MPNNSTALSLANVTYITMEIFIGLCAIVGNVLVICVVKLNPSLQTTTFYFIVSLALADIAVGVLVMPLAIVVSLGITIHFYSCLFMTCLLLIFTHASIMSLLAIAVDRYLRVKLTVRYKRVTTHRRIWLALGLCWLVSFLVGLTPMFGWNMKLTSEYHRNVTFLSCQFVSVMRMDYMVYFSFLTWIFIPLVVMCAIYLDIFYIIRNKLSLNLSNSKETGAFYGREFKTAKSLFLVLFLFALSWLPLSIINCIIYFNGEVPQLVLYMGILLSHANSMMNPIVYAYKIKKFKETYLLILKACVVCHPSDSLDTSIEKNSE
Briefly: Agonist activity at human recombinant adenosine A3 receptor expressed in CHO cells assessed as nonradiaoactive DELFIA Eu-GTP binding treated for 15 mins before addition of Eu-GTP measured after 45 mins by time-resolved fluorometric method relative to Cl-IBMECA. The assay is classed as cell-based. Also on record: concentration or dose not given beside the values.

Assay [2] deals with T1, Adenosine receptor A3 (Homo sapiens). Briefly: Agonist activity at human recombinant adenosine A3 receptor expressed in CHO cells assessed as nonradiaoactive DELFIA Eu-GTP binding treated for 15 mins before addition of Eu-GTP measured after 45 mins by time-resolved fluorometric method in presence of increasing saponin concentration. Type of assay: cell-based.
Assay [3] deals with Adenosine receptors; A1 & A3 (Homo sapiens) (UniProt P30542+P0DMS8). In words: Selectivity ratio of Ki for human recombinant adenosine A1 receptor to Ki for human recombinant adenosine A3 receptor. A digest of the protocol: (§1)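 Selectivity is Ki at human A1R (displacement of [3H]CCPA) or at human A2AR (displacement of [3H]NECA) divided by Ki at human A3R (displacement of [3H]NECA). All receptors stably expressed in CHO cells, competition experiments in 96-well microplates.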

The species named for a further assay is Homo sapiens. Briefly: Selectivity ratio of Ki for human recombinant adenosine A2A receptor to Ki for human recombinant adenosine A3 receptor. The method, boiled down: as §1
Assay [4] has as its target T2, Adenosine receptor A3 (Homo sapiens, UniProt P0DMS8).
T2 sequence (P0DMS8 whole entry): T1 sequence (whole entry)
In words: Agonist activity at human recombinant adenosine A3 receptor expressed in CHO cells assessed as nonradiaoactive DELFIA Eu-GTP binding treated for 15 mins before addition of Eu-GTP measured after 45 mins by time-resolved fluorometric method. Type of assay: cell-based.

Assay [5] addresses T2, Adenosine receptor A3. In words: Displacement of [3H]NECA from human recombinant adenosine A3 receptor expressed in CHO cells. The assay is classed as cell-based. A digest of the protocol:
(§2)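 Competition binding in 96-well microplates with radioligand [3H]NECA on CHO cells stably transfected with human recombinant A2AR or A3R. Ki of unlabeled compound from displacement of specific binding, with 95% confidence intervals.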

A further assay has as its target T3, Adenosine receptor A1 (Homo sapiens, UniProt P30542).
T3 sequence (P30542 whole entry): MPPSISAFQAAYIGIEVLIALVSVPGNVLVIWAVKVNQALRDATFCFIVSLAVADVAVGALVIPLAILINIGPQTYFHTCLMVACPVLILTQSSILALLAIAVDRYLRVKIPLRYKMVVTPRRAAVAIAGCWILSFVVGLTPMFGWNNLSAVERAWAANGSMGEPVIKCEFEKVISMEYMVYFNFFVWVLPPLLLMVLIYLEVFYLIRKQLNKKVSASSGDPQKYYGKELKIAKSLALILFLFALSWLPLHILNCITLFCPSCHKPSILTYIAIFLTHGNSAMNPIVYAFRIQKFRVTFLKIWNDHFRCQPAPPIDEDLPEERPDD
In words: Displacement of [3H]CCPA from human recombinant adenosine A1 receptor expressed in CHO cells. The assay is classed as cell-based. A general note: Loss of bound radioactivity is the signal in a displacement assay; it reports binding, not function.

For assay [6], the target named is T1, Adenosine receptor A3 (Homo sapiens). Briefly: Ratio of Cl-IBMECA EC50 to compound EC50 for human recombinant adenosine A3 receptor expressed in CHO cells. The assay is classed as cell-based.
The next assay deals with Adenosine receptor A2a (Homo sapiens, UniProt P29274). In words: Displacement of [3H]NECA from human recombinant adenosine A2A receptor expressed in CHO cells. The assay is classed as cell-based. The method, boiled down: as §2
Chain of Adenosine receptor A2a (P29274 whole entry): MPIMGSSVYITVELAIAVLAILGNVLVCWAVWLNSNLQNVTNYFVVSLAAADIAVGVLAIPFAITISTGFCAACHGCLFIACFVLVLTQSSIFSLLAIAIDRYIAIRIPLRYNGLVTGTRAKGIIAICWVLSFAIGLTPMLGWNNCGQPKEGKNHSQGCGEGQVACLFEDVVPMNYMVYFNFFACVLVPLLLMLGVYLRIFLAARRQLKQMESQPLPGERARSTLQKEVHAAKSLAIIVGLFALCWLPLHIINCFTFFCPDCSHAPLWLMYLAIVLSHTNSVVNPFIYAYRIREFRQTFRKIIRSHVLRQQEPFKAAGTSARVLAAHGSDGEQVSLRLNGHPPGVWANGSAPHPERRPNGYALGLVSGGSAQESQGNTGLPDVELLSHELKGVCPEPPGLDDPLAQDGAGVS

Calls of active or inactive are those of the source. The rule behind the calls is not given here.

With `CONc1nc(C#Cc2ccccn2)nc2c1ncn2[C@@H]1O[C@H](CO)[C@@H](O)[C@H]1O`, the Activity in [1] was 9%.

For `CNC(=O)[C@H]1O[C@@H](n2cnc3c(NOC)nc(C#Cc4ccc(F)cc4)nc32)[C@H](O)[C@@H]1O`, the result in assay [2] was inactive. Further, the Ratio Ki came out at 1600 in [3] and 9800 in the assay filed under Homo sapiens. Further, the EC50 at Adenosine receptor A3 [4] turned out to be 210 nM. Moreover, the Activity in assay [1] was 100%.

Turning to `CONc1nc(C#Cc2ccccc2)nc2c1ncn2[C@@H]1O[C@H](CO)[C@@H](O)[C@H]1O`, the Ratio Ki in assay [3] worked out at 300; in the assay filed under Homo sapiens, 1100. The Ki on Adenosine receptor A3 [5] is 3.8 nM. Further, the EC50 at Adenosine receptor A3 [4] turned out to be 320 nM. Also, the Activity in assay [1] was determined as 55%.

As to `CNC(=O)[C@H]1O[C@@H](n2cnc3c(NC)nc(C#Cc4ccccn4)nc32)[C@H](O)[C@@H]1O`, the result in assay [2] was inactive. In addition, the Ratio Ki was determined as 22000 in assay [3] and 61000 in the assay listed under Homo sapiens. For the same compound, the Ki came out at 8740 nM at Adenosine receptor A1, 0.4 nM at Adenosine receptor A3 [5] and 24300 nM at Adenosine receptor A2a. Also, in assay [6], the Ratio EC50 is 7. For the same compound, on Adenosine receptor A3 [4], the EC50 stood at 46 nM. For the same compound, the Activity in assay [1] is 100%.

In the case of `CNC(=O)[C@H]1O[C@@H](n2cnc3c(NOC)nc(C#Cc4ccccc4)nc32)[C@H](O)[C@@H]1O`, in assay [2], the outcome was inactive. For the same compound, the Ratio Ki worked out at 4800 in [3] and 8600 in the assay filed under Homo sapiens. Besides, the EC50 on Adenosine receptor A3 [4] is 120 nM. Further, the Activity in assay [1] amounted to 100%.

On to `CNC(=O)[C@H]1O[C@@H](n2cnc3c(NC)nc(C#Cc4ccccc4)nc32)[C@H](O)[C@@H]1O`, for which the outcome in assay [2] was inactive. Also, the Ratio Ki in assay [3] came out at 76500; in the assay filed under Homo sapiens, 97000. Also, the Ki was 32800 nM at Adenosine receptor A1, 0.44 nM at Adenosine receptor A3 [5] and 41700 nM at Adenosine receptor A2a. Further, the EC50 at Adenosine receptor A3 [4] is 151 nM. The Activity in [1] turned out to be 100%.

Take `CNC(=O)[C@H]1O[C@@H](n2cnc3c(NCc4ccc(I)cc4)nc(Cl)nc32)[C@H](O)[C@@H]1O`: the EC50 at Adenosine receptor A3 [4] is 363 nM.

Consider `CNC(=O)[C@H]1O[C@@H](n2cnc3c(NOC)nc(C#Cc4ccccn4)nc32)[C@H](O)[C@@H]1O`, for which, in assay [2], the result was inactive. Further, the Ratio Ki in assay [3] is 3600; in the assay filed under Homo sapiens it was 16400. In addition, in assay [6], the Ratio EC50 was 7. Moreover, the EC50 at Adenosine receptor A3 [4] is 52 nM. Moreover, the Activity in [1] worked out at 100%.

Turning to `CNC(=O)[C@H]1O[C@@H](n2cnc3c(NC)nc(C#Cc4ccc(F)cc4)nc32)[C@H](O)[C@@H]1O`, the result in [2] was inactive. In addition, the figures for the Ratio Ki (in [3]; in the assay listed under Homo sapiens) were 12500 and 29500, respectively. The Ki at Adenosine receptor A1 turned out to be 5310 nM; on Adenosine receptor A3 [5] it was 0.43 nM; on Adenosine receptor A2a, 12700 nM. Moreover, the EC50 at Adenosine receptor A3 [4] was 190 nM. Also, the Activity in [1] turned out to be 100%.

As for `CNc1nc(C#Cc2ccccc2)nc2c1ncn2[C@@H]1O[C@H](CO)[C@@H](O)[C@H]1O`, the Ratio Ki was 500 in assay [3] and 2500 in the assay filed under Homo sapiens. Also, the EC50 on Adenosine receptor A3 [4] amounted to 290 nM. The Activity in assay [1] came to 65%.
